Results on eleven molecules are retold here after ChEMBL document CHEMBL1126268, “Antimitotic agents. Chiral isomers of ethyl [5-amino-1,2-dihydro-3-(4-hydroxyphenyl)-2-methylpyrido[3,4-b]pyrazin-7 -yl]carbamate” (J Med Chem, 1992).

Assay [1] has as its system P388. Put plainly: The compound was tested in vivo for percent increase in life span against lymphocytic leukemia P388 in mice after intraperitoneal administration of 1 mg/kg dose. The conditions noted are these: Mus musculus, P388, ip. It is filed as functional. The essentials:
(§1)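 Mice bearing lymphocytic leukemia P388. The reported value is the percent increase in life span at the highest nontoxic dose tested.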

Assay [2] concerns L1210. Put plainly: The compound was tested in vitro for mitotic inhibition against proliferation of cultured lymphoid leukemia L1210 cells. It is filed as functional, Mus musculus. The essentials:
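Cultured lymphoid leukemia L1210 cells exposed to agent for 12 h; mitotic index scored as cells in mitosis over total cells; value is the nanomolar concentration producing a mitotic index of 0.5.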

Assay [3] has as its system L1210. Put plainly: The compound was tested in vitro for cytotoxicity against proliferation of cultured lymphoid leukemia L1210 cells. It is filed as functional, cell-based. The conditions noted are these: Mus musculus. The essentials:
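Cultured lymphoid leukemia L1210 cells exposed to agent for 48 h; value is the nanomolar concentration giving 50% of control growth.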

In assay [4] the test system is P388. Put plainly: The compound was tested in vivo for percent increase in life span against lymphocytic leukemia P388 in mice after intraperitoneal administration of 0.5 mg/kg dose. The format is functional. The conditions noted are these: Mus musculus, P388, ip. The essentials: as §1
In assay [5] the test system is P388. Briefly: The compound was tested in vivo for percent increase in life span against lymphocytic leukemia P388 in mice after intraperitoneal administration of 0.22 mg/kg dose. It is filed as functional. To be noted: Mus musculus, P388, ip. The essentials: as §1
In assay [6] the test system is P388. Briefly: The compound was tested in vivo for percent increase in life span against lymphocytic leukemia P388 in mice after intraperitoneal administration of 25 mg/kg dose. It is filed as functional. To be noted: Mus musculus, P388, ip. The essentials: as §1
In assay [7] the test system is P388. Briefly: The compound was tested in vivo for percent increase in life span against lymphocytic leukemia P388 in mice after intraperitoneal administration of 0.25 mg/kg dose. The conditions noted are these: Mus musculus, P388, ip. It is filed as functional. Summed up:
as §1

In assay [8] the test system is P388. Briefly: The compound was tested in vivo for percent increase in life span against lymphocytic leukemia P388 in mice after intraperitoneal administration of 30 mg/kg dose. It is filed as functional. The conditions noted are these: Mus musculus, P388, ip. Summed up: as §1

Molecules are shown by their SMILES.

As usually defined, the ILS is the gain in survival time of treated over control animals, in per cent. Low readings indicate little gain in survival, high ones much gain in survival. As a reminder, the IC50 is the midpoint of a concentration-inhibition curve. Low values mean greater potency in that assay, high ones weaker potency in that assay. In turn, `CCOC(=O)Nc1cc2c(c(N)n1)N=C(c1ccc(OCc3ccccc3)cc1)C(C)N2` (stereo not given) had an increase in life span (ILS) at 1 mg/kg in assay [1] of 120%. In assay [2], this molecule gave an MI0.5 of 30 nM. The molecule further had an IC50 in assay [3] of 7 nM.

Regarding `CCOC(=O)Nc1cc2c(c(N)n1)N=C(c1ccc(OC)cc1)C(C)N2` (stereo not given), the increase in life span (ILS) at 1 mg/kg in assay [1] was determined as 69%. In assay [2], this molecule gave an MI0.5 of 0.42 nM.

In the case of `CCOC(=O)Nc1cc2c(c(N)n1)N=C(c1ccccc1)C(C)N2` (racemic), in assay [1], the ILS at 1 mg/kg was 71%. In assay [2], this molecule displayed an MI0.5 of 0.58 nM.

For the molecule `CCOC(=O)Nc1cc2c(c(N)n1)N=C(c1ccc(O)cc1)C(C)N2` (racemic), the ILS at 0.5 mg/kg in assay [4] was 55%. In assay [2], this molecule registered an MI0.5 of 0.47 nM. Further, the IC50 in assay [3] came out at 0.22 nM.

`CCOC(=O)Nc1cc2c(c(N)n1)N=C(c1ccc(OC(=O)NCCCl)cc1)C(C)N2` (stereo not given) showed an increase in lifespan (ILS) at 1 mg/kg in assay [1] of 90%. The IC50 in assay [3] amounted to 0.043 nM.

`CCOC(=O)Nc1cc2c(c(NC(=O)NCCCl)n1)N=C(c1ccc(OC(=O)NCCCl)cc1)C(C)N2` (stereo not given) yielded a half-maximal inhibitory concentration (IC50) in assay [3] of 570 nM.

On to `CCOC(=O)Nc1cc2c(c(N)n1)N=C(c1ccc(O)cc1)[C@H](C)N2`, for which the increase in lifespan (ILS) at 0.22 mg/kg in assay [5] was 58%. The molecule also showed an MI0.5 in assay [2] of 0.3 nM. Further, the concentration for half-maximal inhibition (IC50) in assay [3] came to 0.18 nM.

In assay [4], `CCOC(=O)Nc1cc2c(c(N)n1)N=C(c1ccccc1)[C@H](C)N2` [MIVOBULIN] yielded an increase in lifespan (ILS) at 0.5 mg/kg of 64%. The molecule also came in with an MI0.5 in assay [2] of 0.14 nM. The molecule also came in with an IC50 in assay [3] of 0.09 nM.

As to `CCOC(=O)Nc1cc2c(c(N)n1)N=C(c1ccc(O)cc1)[C@@H](C)N2`, in assay [6], the ILS at 25 mg/kg came to 77%. For the same molecule, the IC50 in assay [3] amounted to 32 nM.

`CCCCNC(=O)Oc1ccc(C2=Nc3c(cc(NC(=O)OCC)nc3N)NC2C)cc1` (stereo not given) gave an increase in lifespan (ILS) at 0.25 mg/kg in assay [7] of 120%. The molecule further gave an IC50 in assay [3] of 0.47 nM.

Molecule `CCOC(=O)Nc1cc2c(c(N)n1)N=C(c1ccccc1)[C@@H](C)N2` yielded an ILS at 30 mg/kg in assay [8] of 88%. Besides, the MI0.5 in assay [2] came out at 27 nM.
